Assay outcomes from PubChem.
Rev-erbA mod: modulators of human Rev-erb alpha DNA binding; P20393; Rev-erbα–FITC-DNA binding, fluorescence polarization, 90 min; activity, % at 10 µM; actives 0.79% (n = 370,000); AID 1259318;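 active means activity above about 14%, limit read from the data; passing the limit was not always enough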;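 further: 0% = DMSO wells with 35 nM protein and 100% = DMSO wells with 750 nM protein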
Target sequence (P20393 whole entry, looked up): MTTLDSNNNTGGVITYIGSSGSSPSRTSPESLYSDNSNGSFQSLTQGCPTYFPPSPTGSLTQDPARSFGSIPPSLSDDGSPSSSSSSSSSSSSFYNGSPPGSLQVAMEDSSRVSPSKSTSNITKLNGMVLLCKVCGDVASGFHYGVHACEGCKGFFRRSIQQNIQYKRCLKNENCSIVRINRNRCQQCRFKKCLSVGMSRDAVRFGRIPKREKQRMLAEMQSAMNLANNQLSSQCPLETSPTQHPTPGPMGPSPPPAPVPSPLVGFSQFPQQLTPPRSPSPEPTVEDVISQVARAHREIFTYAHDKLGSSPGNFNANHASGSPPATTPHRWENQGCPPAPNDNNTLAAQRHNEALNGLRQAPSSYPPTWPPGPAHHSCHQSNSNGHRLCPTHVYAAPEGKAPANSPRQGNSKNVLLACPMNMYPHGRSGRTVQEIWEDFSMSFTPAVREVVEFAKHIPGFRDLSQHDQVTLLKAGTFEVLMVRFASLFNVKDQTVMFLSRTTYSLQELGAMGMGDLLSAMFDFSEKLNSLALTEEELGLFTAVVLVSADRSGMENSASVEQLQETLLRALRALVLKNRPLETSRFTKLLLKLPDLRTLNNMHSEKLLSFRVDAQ
CR mimetic SO: yeast age-related superoxide inhibition as caloric restriction mimetic; AID 2690; actives 0.18% (n = 330,000); S. cerevisiae aged cells, superoxide DHE fluorescence; active compounds read low; superoxide response (% of plate mean), % at 10 µM;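 active means superoxide response under a set limit, about three screen SD below normal, cut at about 65% in these data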;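 further: yeast aged for seven days with compound at 30 °C before DHE staining; 100% = average MFI of all compound-treated wells on the plate with controls excluded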
Rce1 inhib: inhibitors of yeast Ras-converting enzyme; actives 0.27% (n = 290,000); yeast membranes, quenched prenylated peptide cleavage fluorescence; calls only; AID 2563; Q03530;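 active means fall in fluorescence gain of 50% or more versus controls, with final raw signal at or below 3038400; inconclusive means same 50% fall but final raw signal above 3038400; inactive means fall in fluorescence gain under 50%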;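 further: plate controls were neutral control wells for no effect and wells lacking membranes for full effect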
PG9 binder: binds the HIV-1 gp120 antibody PG9; TR-FRET gp120-PG9 antibody binding; inhibition, % at 6.7 µM; actives 0.43% (n = 360,000); AID 624416; in the data active means inhibition above about 8.5%
UCH37 DUB inh: human UCH37 deubiquitinating enzyme inhibition; Q9Y5K5; AID 588478; inhibition, % (test concentration not listed); actives 0.33% (n = 330,000); purified proteasome/UCH37, Ub-AMC cleavage fluorescence;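 active means mean inhibition over replicate wells above about 20%, limit read from the data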;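 further: 0% = compound-free wells with enzyme and 100% = wells lacking proteasome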
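Test system – human UCH37 enzyme supplied as purified proteasome complex · Incubation – 30 min preincubation with enzyme, 25 min cleavage at room temperature · Detection – AMC fluorescence from Ub-AMC cleavage, excitation 355 nm, emission 460 nm · Benchmarks – no-proteasome wells (full inhibition) and compound-free wells (no inhibition)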
beta cell repl: inducers of beta-cell replication in MIN6 cells. MIN6 cells proliferation, ATPlite luminescence, 48 h; cells starved in 0.2% serum; 100% = growth in 10% serum. proliferation, % at 10 µM. actives 0.29% (n = 330,000). AID 2380;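 active means compounds whose signal lies at least 3.5 SD above the mean of all wells on their plate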;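 further: 0% = DMSO-treated cells in low-serum medium and 100% = 10% serum control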
Rev-erbA confirm: confirmation of modulators of human Rev-erb alpha DNA binding; shares compounds with Rev-erbA mod; Rev-erb alpha FITC-DNA binding, fluorescence polarization, 90 min; activation, % at 25 µM; actives 61% (n = 3,000); AID 1259319;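 active means activation at or above a set limit, or at least 3 SD above the negative control mean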;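 further: 0% = 35 nM protein with DMSO and 100% = 750 nM protein high control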
RORg DNA counter: affects RORgamma DNA binding in a Rev-erb alpha counter-screen. purified RORgamma protein-FITC-DNA binding, fluorescence polarization. shares compounds with Rev-erbA mod. IC50, µM. actives 8% (n = 910). AID 1259320;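 active means Compounds whose fitted half-maximal concentration for disrupting protein-DNA binding is below 10 micromolar; the record names Rev-erb in its text, so the target is in doubt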
The depositor's hits bear a star; i = inactive; ? = inconclusive; . = no result given; + = active, no number. Only some compounds are listed: those with a hit (about 1.9% of all), similar ones and a draw of the others.

SMILES	Rev-erbA mod	CR mimetic SO	Rce1 inhib	PG9 binder	UCH37 DUB inh	beta cell repl	Rev-erbA confirm	others
CCOc1ccc(CCNC(=O)COc2cc(=O)n(C)c3ccccc23)cc1OCC	-2.0	104.2	i	-2.2	2.8	-0.4	.
CN(C)C(=NS(=O)(=O)c1ccc(Cl)cc1)c1ccc(F)cc1	.	.	.	.	3.0	.	.
COc1cccc(C(=O)Nc2ccc(-c3nc4ccccc4o3)c(O)c2)c1	85.5*	100.8	i	1.9	i	-2.8	64.3*	RORg DNA counter=>40
Cc1nn(C)cc1C=NNC(=O)Cn1nccc1C	.	.	.	.	1.6	.	.
Cc1ccc(S(=O)(=O)N2CCN(c3ncnc4scc(-c5ccccc5)c34)CC2)cc1	-4.3	85.0	.	-0.9	5.2	-5.2	.
O=C(CNC(=O)c1cccc(F)c1)NN=Cc1ccc(O)c([N+](=O)[O-])c1	.	.	.	.	17.3	.	.
COc1ccc(C(C)=NNc2ccc(F)cc2F)c(O)c1	.	.	.	.	4.6	.	.
Cc1cc(C)c([N+](=O)[O-])cc1-c1ccc(C=NNC(=O)c2nonc2N)o1	.	.	.	.	-3.4	.	.
CCOc1cc(-c2nc3ccccn3c2NCC2CCCO2)ccc1O (stereo not given)	0.7	100.5	i	-9.9	-186.4	0.6	.
COc1ccc(Cn2ccc3ccc(-c4ccc5ccn(C(=O)c6cccc(OC)c6)c5c4)cc32)cc1	37.5*	.	.	.	.	.	70.6*	RORg DNA counter=>40
Cc1cc(C)n(C(=O)CN2C(=O)c3ccccc3C2=O)n1	-0.7	92.6	i	-0.1	5.5	-0.4	.
O=C(COc1ncnc2c(Cl)cc(Cl)cc12)NC1CCCCCC1	30.0*	116.4	i	-0.8	3.5	0.0	31.7*	RORg DNA counter=1.27*
C1COC(NC(C2CC2)C2CC2)=N1	16.7*	99.5	i	-0.3	2.2	-1.1	-6.8
Cc1cc(N(CCO)CCO)ccc1N=Nc1cc(F)ccc1F	54.3*	75.0	i	-0.8	6.4	0.5	28.6*
O=C(NN=Cc1ccc(C(F)(F)F)cc1)c1ccncc1	.	.	.	.	7.6	.	.
COc1ccc(-c2cc(-c3ccccc3)nc(SCC(=O)Nc3ncc(C)s3)c2C#N)cc1	38.9*	113.8	i	3.3	-10.4	-2.7	6.6
CC(=NNc1ccc([N+](=O)[O-])cc1)c1ccc(-n2nncc2C)cc1	.	.	.	.	-0.4	.	.
COc1ccc(-c2csc3ncnc(N4CCN(S(=O)(=O)c5cccc(Br)c5)CC4)c23)cc1	16.2*	105.7	i	6.7	0.4	-1.2	18.0*
CC(=NNC(=O)c1ccc(Cl)c(Cl)c1)c1ccc(Br)s1	.	.	.	.	-33.0	.	.
Nc1nnnn1N=Cc1ccccc1C(F)(F)F	.	.	.	.	0.9	.	.
COC(=O)c1ccsc1NC(=O)c1ccc(Cl)s1	20.1*	101.1	i	-2.4	-47.0	-0.1	-1.8
COc1ccc(/C=C2/SC(=O)N(CCC(=O)Nc3ccc(C)cc3)C2=O)cc1OC	30.3*	92.8	i	-1.4	-5.5	-0.1	25.3*
COc1ccccc1CNC(=O)c1ccccc1NS(C)(=O)=O	5.2	110.2	i	0.5	-38.9	-0.3	.
COC(=O)C(=Nc1ccccc1)/C(C(=O)C(=O)N(C)c1ccccc1)=C(/O)c1ccc(Cl)cc1	.	.	.	.	11.3	.	.
CCCCNC(=O)N(O)C1N(N=Cc2cccnc2)C(=S)SC1(C)C (stereo not given)	.	.	.	.	6.4	.	.
SMILES	Rev-erbA mod	CR mimetic SO	Rce1 inhib	PG9 binder	UCH37 DUB inh	beta cell repl	Rev-erbA confirm	others
COCCn1c(=NC(=O)c2nc3ccccc3s2)sc2cc(S(C)(=O)=O)ccc21	88.8*	113.4	i	-0.1	-167.8	0.1	63.5*	RORg DNA counter=>40
CCCCCC1=CCCC1=NNC(=O)c1ccc2c(c1)OCO2	.	.	.	.	0.8	.	.
c1ccc(Oc2nnc(-c3cccs3)c3ccccc23)cc1	25.6*	101.7	i	-2.7	5.1	0.7	10.7
CCOC(=O)/C(C#N)=C/c1cc(C)n(-c2ccccc2)c1C	3.6	96.3	i	0.1	6.0	-3.1	.
CCOc1ccc2nc(SCC#N)c(C#N)cc2c1	39.1*	74.1	i	-6.4	-7.1	-4.0	24.5*
CN(c1ccc(Cl)cc1)c1cc(=O)n(C)c2ccccc12	22.4*	101.7	i	0.8	-2.9	4.0	17.6*
CCOC(=O)N1CCN(c2ncnc3c2oc2nc(C(C)C)c4c(c23)CCC4)CC1	44.6*	120.7	.	3.0	-11.1	4.0	83.7*	RORg DNA counter=>40
COc1nc(-c2ccccc2)ccc1-c1noc(-c2ccccc2F)n1	29.5*	90.0	+	1.4	-12.1	-2.6	17.1
CCOc1ccc(-c2cc(C(=O)OC)nc3c2c(=O)n(C)c(=O)n3C)cc1	38.9*	91.1	i	0.6	-430.5	0.3	0.3
CC(C)(C)c1ccc(SC2=C[C@@]3(O)CC[C@@H](O)[C@@](Sc4ccc(C(C)(C)C)cc4)(C2=O)[C@H]3O)cc1	33.3*	.	.	-13.1	.	.	20.5*
COc1cc(C(=O)Nc2nc(-c3cc(C)ccc3C)c(C)s2)ccc1OCC(=O)Nc1ccc(F)cc1	71.2*	87.9	i	-0.2	-22.0	-3.1	48.8*	RORg DNA counter=>40
O=C(c1ccc2c(=O)n(Cc3ccccc3Cl)c(=S)[nH]c2c1)N1CCOCC1	31.8*	94.2	i	-1.5	6.9	-0.7	26.9*
CCOC(=O)c1cnc2cc(-c3ccc(Cl)cc3)nn2c1N	19.9*	98.0	i	0.7	-6.1	1.0	-0.4
COc1cc(OC)c(OC)cc1C=NNC(=O)c1cccc(S(=O)(=O)N2CCOCC2)c1	.	.	.	.	10.1	.	.
CC(C)(C)C(=O)Cn1c(=O)n(CC2CCCO2)c(=O)c2ccccc21 (stereo not given)	1.7	137.9	i	1.0	1.7	-2.8	.
O=c1[nH]c(Nc2ccc(F)cc2)cc2ccccc12	-13.4	132.2	i	-6.3	-112.8	-1.0	.
Cc1ccc(-c2nc(NC(=O)c3ccc(S(=O)(=O)N(CCC#N)CCC#N)cc3)sc2-c2ccccc2)cc1	25.6*	110.6	i	-2.0	-40.5	0.0	17.9*
CCN(CC)c1ccc(S(=O)(=O)N2CCCCC2)cc1NC(=O)C1CSC2(C)CCC(=O)N12 (stereo not given)	22.8*	75.4	.	0.7	3.1	-6.8	21.7*
Cc1cc(C)n(CC(=O)NN=Cc2cc(Br)cc([N+](=O)[O-])c2O)n1	.	.	.	.	10.6	.	.
Cc1ccc(/C=N/c2sc(Cc3ccccc3)c(C)c2C(N)=O)o1	29.5*	99.1	i	-3.3	.	0.0	7.9
Cc1cc(C)nc(N=C(N)N2CCCCCC2)n1	.	.	.	.	-2.4	.	.
CN(C)c1ccc(C=NN2C(=S)SC(C)(C)C2N(O)C(=O)Nc2ccc([N+](=O)[O-])cc2)cc1 (stereo not given)	.	.	.	.	7.9	.	.
CCOC(=O)N1CCC(NC(=O)c2cc3c(-c4ccc(Cl)cc4)nn(C)c3s2)CC1	20.1*	108.2	.	-1.0	-43.0	0.0	18.7*
